# G6PDH counter: inhibits Leuconostoc G6PDH, flagging false hits in G6PDH-based assays | 200,000 tested, 0.12% active | inhibition, % at 5 µM | Purified L. mesenteroides G6PDH, diaphorase/resazurin coupled fluorescence, 45 min | AID 1020; in the data active = inhibition above about 50%
# DTT redox prof: compounds producing H2O2 with reducing agent – biochemical, NIH compound library profiling, artefact control for MLSCN library redox annotation, primary screen; DTT-dependent redox cycling H2O2, phenol red/HRP absorbance; 100% = 100 µM peroxide control, 0% = buffer; activation, % at 10 µM; 200,000 tested, 0.03% active; AID 878;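 active = activation of at least 50% relative to the plate's high and low controls in the primary single-dose screen; inactive = activation below 50%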;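 also: compound incubated with DTT at 0.8 mM final as the reducing agent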
# Diaph act CS: counter-screen for diaphorase-based assays: diaphorase activators and chemical reducers | Diaphorase/resazurin coupled assay, resorufin fluorescence, 16 min; active compounds read high; 1 = vehicle wells, 0 = NADH-free wells | activation factor at 20 µM | 190,000 tested, 0.005% active;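 active = diaphorase activity raised at least twofold by the compound at 20 µM; inactive = activation factor below 2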
#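 Material: bacterial diaphorase enzyme (C. kluyveri); amount: enzyme 0.07 U/mL final; reagent: NADH substrate 0.114 mM plus resazurin dye 0.1 mM, final; doses: single compound dose of 20 µM, 1% DMSO final; timing: 16 min enzyme reaction, ambient temperature; measured by: fluorescence of resorufin, 544 nm excitation, 590 nm emission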
# Diaph inh CS: inhibits diaphorase or chemically oxidizes, flagging diaphorase assay artifacts; AID 1217; inhibition, % at 20 µM; diaphorase resazurin-to-resorufin fluorescence, NADH, 16 min; bacterial (C. kluyveri) enzyme, not human; 190,000 tested, 0.69% active;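 active = primary screen inhibition at 20 µM above a set limit, cut at about 50% in these data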;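 also: plate controls were DMSO with full reaction for no effect and wells lacking NADH for full effect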
#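 material = Clostridium kluyveri diaphorase enzyme | amount = 0.14 U/mL diaphorase, enzyme working solution | schedule = incubation 16 min, room temperature | detection = fluorescence of resorufin formed from resazurin, Ex 544/Em 590 nm | benchmarks = positive control minus NADH, DMSO neutral control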
# PMI act hi M6P: activators of human phosphomannose isomerase at near-saturating mannose 6-phosphate. P34949. coupled PMI enzyme assay, resazurin fluorescence, 20 min; active compounds read high; 1 = untreated enzyme, 0 = substrate-free blank. activation factor at 20 µM. 190,000 tested, 0.34% active. AID 1216;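 active = activation factor of 2 or more at 20 µM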
# Target sequence (P34949 whole entry, looked up): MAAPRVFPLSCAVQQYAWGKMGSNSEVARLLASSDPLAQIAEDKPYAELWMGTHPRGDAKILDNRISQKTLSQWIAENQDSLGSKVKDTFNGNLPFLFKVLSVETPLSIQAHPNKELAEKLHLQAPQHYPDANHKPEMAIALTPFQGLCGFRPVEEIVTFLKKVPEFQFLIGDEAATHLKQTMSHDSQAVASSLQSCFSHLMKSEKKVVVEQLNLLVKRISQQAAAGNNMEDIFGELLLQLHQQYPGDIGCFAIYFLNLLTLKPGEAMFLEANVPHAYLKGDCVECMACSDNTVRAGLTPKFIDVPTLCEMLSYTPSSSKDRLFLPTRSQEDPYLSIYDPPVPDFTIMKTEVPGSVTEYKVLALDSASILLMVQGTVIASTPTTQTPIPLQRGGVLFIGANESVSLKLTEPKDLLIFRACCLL
#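 Test system: human phosphomannose isomerase with PGI, G6PDH, diaphorase coupling enzymes / Doses: 20 µM compound, 1% DMSO / Times: enzyme reaction with compound 20 min at room temperature / Measured by: Diaphorase-driven resazurin-to-resorufin fluorescence, excitation 544, emission 590 nm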
# PMI activator: increases human mannose-6-phosphate isomerase activity | purified human PMI, coupled resazurin fluorescence, 20 min; active compounds read high; 1 = vehicle control, 0 substrate-free wells | AID 1214 | 190,000 tested, 0.005% active | activation factor at 20 µM;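 active = activation factor of 2 or more at 20 µM, relative to plate controls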
# Numbers without * were called inactive; . = no result shown. An excerpt weighted towards active compounds, which were near 1.1% of everything screened.
SMILES,G6PDH counter,DTT redox prof,Diaph act CS,Diaph inh CS,PMI act hi M6P,PMI activator
Cc1ccc2c(Cl)cc(Cl)c(OCC(=O)NC(=O)NCc3ccco3)c2n1,6,-5,0.8,24,1,1
CCOC(=O)CS(=O)(=O)c1ccc(O)cc1,7,1,1,2,0.9,1
NCCc1ccc(O)c(O)c1,47,0,0.5,54*,0.6,0.4
Oc1ccc(/C=N/Nc2nc(N3CCCC3)nc(N3CCCC3)n2)cc1O,28,-1,0.3,72*,0.7,0.4
Cc1ccc(NNC2CC(=O)N(c3cccc(Cl)c3)C2=O)cc1 (configuration not stated),-7,-1,0.9,7,2.6*,1.7
COc1ccc(N=Nc2nc3ccc(Br)cc3n2C)cc1,6,2,1.2,-16,2.2*,1.4
CNc1ccc(Br)cc(C(=O)/C=C/c2ccc(Cl)cc2Cl)c1=O,34,0,0.2,85*,0.8,0.8
CN1c2cccc3cccc(c23)N(C)C1c1cccs1,22,0,0.5,48,0.4,0.6
COc1cc2[nH]c(=S)nc(NC3CCCC3)c2cc1OC,-1,0,1,3,2.5*,1.8
Cc1cccc(CSc2nc(N)c(C#N)c(-c3cccs3)c2C#N)c1,4,0,0.8,18,0.9,0.9
Cc1cc(/C=C2/C(=N)N3C(=NC2=O)SN=C3S(C)(=O)=O)c(C)n1-c1ccccc1F,6,0,0.9,13,1.7,1.6
CC(C)C(OC(=O)c1cccs1)C(=O)NCc1ccc2c(c1)OCO2 (configuration not stated),25,-1,0.9,7,1,1
O=c1oc2c(O)c(O)cc3c(=O)oc4c(O)c(O)cc1c4c23,28,0,0.1,86*,0.4,0.3
CC1CN(c2nc3ccccc3cc2-c2ccccc2)CC(C)O1 (configuration not stated),0,0,0.9,14,0.9,1
COc1ccc(C(=O)CSc2nnc(-c3ccco3)c(-c3ccco3)n2)cc1,19,-1,0.4,62*,0.7,1.1
CC(C)CSc1n[nH]c(=S)s1,0,0,0.6,42,1.4,0.8
Cc1cccc(NCc2ccc(O)c3ncccc23)c1,36,0,0.2,78*,0.3,0.6
Cc1ccc(C(=O)ONc2ccc(N=O)cc2)cc1,-36,2,0.9,12,0.8,0.9
CCCNC(=O)c1ccc(C2SCC(=O)N2CCc2ccccc2)cc1 (configuration not stated),-5,0,0.9,13,0.9,1
CN(C(=O)CSc1nc(N)c2c3c(sc2n1)CSC(C)(C)C3)c1ccccc1,-22,0,0.9,15,1.1,1
O=C(c1ccco1)N1CCN(C(=O)c2cc(-c3ccncc3)nc3ccc(Br)cc23)CC1,.,0,.,.,.,.
Cc1cc(-c2n[nH]c(=S)n2/N=C/c2ccc(Cl)c([N+](=O)[O-])c2)n[nH]1,6,0,0.8,23,1.1,1
O=C(Nc1nc(-c2ccccn2)cs1)c1cc(Cl)ccc1[N+](=O)[O-],13,-1,0.8,22,0.9,0.7
COc1ccc(N=C(NN)c2ccc3ccccc3n2)cc1,6,0,0.9,13,2.3*,1.8
O=C(c1ccccc1Cl)N(Cc1ccc(Br)cc1)N1C(=O)CCC1=O,0,1,1,0,1.1,1
SMILES,G6PDH counter,DTT redox prof,Diaph act CS,Diaph inh CS,PMI act hi M6P,PMI activator
COc1ccc(N2C(=O)CSC2c2ccccc2[N+](=O)[O-])cc1 (configuration not stated),4,0,1,2,1,1
O=C1CCCC/C1=N\Nc1ccc(OCc2ccccc2)cc1,-3,0,1,4,2.5*,1.7
O=C(Nc1ccc(Cl)cc1)[C@@H]1[C@@H]2C(=O)N(c3ccc4ccccc4c3)C(=O)[C@@H]2[C@H]2C=CC=NN21,0,1,0.6,40,2*,1.5
COCCCNC(=S)NCCCNc1nc2cc(C)cc(C)c2cc1C#N,10,0,0.8,18,2.5*,1.6
COc1ccc(Br)cc1C1CC(=O)N2CN(C)CSC2=C1C#N (configuration not stated),20,-3,0.6,43,0.5,0.7
CCN(CC)C(=O)CSc1nc2c(sc(=S)n2CC)c(=O)n1-c1ccccc1,4,0,0.8,22,1.1,1.1
O=C1NN(c2ccc(Cl)cc2)C(=O)/C1=C\c1ccc(-c2cccc(C(=O)O)c2)o1,6,0,0.5,53*,1.1,1.2
COc1ccc(Nc2ccc3c(c2)=NC2(CCCCC2)[N+]=3[O-])cc1,56*,4,0.3,73*,0.3,0.2
CCOC(=O)c1c(C)c(-c2ccccc2)n(CC(=O)NCCCN(CC)CC)c1C,9,0,0.9,7,1,1
COc1ccc(/C(C)=N/Nc2ccc(C(=O)O)cc2)cc1OC,11,0,1,5,2.5*,1.8
COc1ccc(-c2c(=O)n(OCc3ccccc3[N+](=O)[O-])c3ccccc3[n+]2[O-])c(OC)c1,-2,-1,0.5,51*,1,1
Oc1oc(C=Nc2ccc(F)cc2F)c2ccccc12,12,-1,1,-4,2.3*,1.8
O=C(NCCCN1CCCC1=O)c1ccccc1NS(=O)(=O)c1ccc(Br)cc1,14,0,1.1,-6,1.1,1
Cc1ccccc1N=Nc1ccc(O)c2ncccc12,4,0,0.9,12,0.7,1.1
N#Cc1c(-c2cccc(Br)c2)cc(-c2ccco2)[nH]c1=O,6,1,0.3,67*,0.8,1
CN(C)c1ccc(C(=S)N2CCOCC2)cc1Br,6,2,0.9,10,2.6*,1.9
CC/C(=C/c1sc2ccc(C)cc2[n+]1CCO)SC,12,0,0.8,19,2.5*,1.8
Nc1nc(SCC(=O)Nc2ccc([N+](=O)[O-])cc2)n[nH]1,5,-1,0.9,9,0.9,1
O=C(Nc1ccc(F)cc1F)Nc1ccc(F)cc1F,6,-1,1,3,1,1

# From PubChem
